Measurements from BindingDB's records for doi:10.1021/jm050851n (University of Arizona, 2006).

Molecular target: Mu-type opioid receptor (Rattus norvegicus, UniProt P33535)
Assay: Displacement of [3H]DAMGO from rat mu opioid receptor expressed in HN9.10 cells
Method in brief: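 Membranes from stably transfected HN9.10 neuroblastoma cells in 50 mM Tris pH 7.4 with bacitracin, bestatin, captopril, PMSF and 1 mg/mL BSA. 50 µg membrane, 10 test concentrations, 1.0 nM [3H]DAMGO (Kd level). Nonspecific binding defined with 10 µM naloxone. Duplicates, 3 h at 25 °C, filtration, scintillation counting. Ki from IC50 by Cheng–Prusoff; at least two independent experiments.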

Mu-type opioid receptor, sequence (P33535 whole entry): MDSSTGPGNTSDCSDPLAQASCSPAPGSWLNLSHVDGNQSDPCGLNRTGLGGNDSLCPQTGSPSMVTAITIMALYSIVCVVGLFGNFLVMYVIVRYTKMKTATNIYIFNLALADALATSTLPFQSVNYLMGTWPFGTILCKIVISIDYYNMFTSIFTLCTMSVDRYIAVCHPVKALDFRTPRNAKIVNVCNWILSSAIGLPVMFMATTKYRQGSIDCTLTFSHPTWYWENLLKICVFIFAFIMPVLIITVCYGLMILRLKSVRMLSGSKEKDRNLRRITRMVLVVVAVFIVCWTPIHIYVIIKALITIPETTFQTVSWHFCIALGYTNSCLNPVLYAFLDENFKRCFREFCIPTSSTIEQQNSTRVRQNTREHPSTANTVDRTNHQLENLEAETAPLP

CC(=O)N[C@@H](Cc1c[nH]c2ccccc12)C(=O)N[C@@H](CCCCNC(=O)Nc1ccccc1Cl)C(=O)N[C@@H](CC(=O)O)C(=O)N(C)[C@@H](Cc1ccccc1)C(=O)NNC(=O)[C@H](Cc1ccccc1)NC(=O)CNC(=O)[C@@H](C)NC(=O)[C@@H](N)Cc1ccc(O)cc1 [H-Tyr-D-Ala-Gly-Phe-NH-NH-(NMe)Phe-Asp-Lys(Cpac)-Trp-Ac]
EC50: 14 nM
